{"data": "Assay results collected from several papers", "target": "5-hydroxytryptamine receptor 2B (HTR2B, Homo sapiens, UniProt P41595)", "note": "Protocols differ between the studies behind these lines."}
{"Compound": "Cc1ncc(-c2cc(Cl)ccc2F)cc1-n1c(=O)n(CC(N)=O)c2ccccc21", "test": "ligand displacement", "conditions": "10 µM", "quantity": "inhibition", "value": "72%"}
{"Compound": "Ic1cccc2cnccc12", "test": "ligand displacement, radioligand", "conditions": "10 µM", "quantity": "inhibition", "value": "79%"}
{"Compound": "CCN(CC)c1ccc(C2Nc3ccc(C(=O)c4ccccc4)cc3NC3=C2C(=O)CC(C)(C)C3)cc1 (centres unmarked)", "test": "ligand displacement, radioligand", "conditions": "10 µM", "quantity": "inhibition", "value": "50%"}
{"Compound": "Clc1cccc(OC[C@@H]2CN(CCN3CCc4ccccc43)CCO2)c1", "test": "calcium signal, agonist, fluorescence", "quantity": "Emax", "value": "71.2%"}
{"Compound": "O=C(Nc1ccc(S(=O)(=O)N2CCC(Cl)CC2)cc1)c1ccc([N+](=O)[O-])o1", "test": "ligand displacement, radioligand", "conditions": "10 µM", "quantity": "inhibition", "value": "8%"}
{"Compound": "O=C1N=C(N2CCCCN2)S/C1=C\\c1ccc(F)cc1O", "test": "ligand displacement, radioligand", "conditions": "10 µM", "quantity": "inhibition", "value": "< 10%"}
{"Compound": "CCN(Cc1ccccc1C(F)(F)F)C(=O)C1CCN(S(=O)(=O)c2ccc3[nH]ncc3c2)CC1", "test": "ligand displacement, radioligand", "conditions": "10 µM", "quantity": "inhibition", "value": "32%"}
{"Compound": "Nc1ccc(-c2ccncc2)cc1NC(=O)N1CCCC1", "test": "ligand displacement, radioligand", "conditions": "10 µM", "quantity": "inhibition", "value": "14%"}
{"Compound": "CCCNc1nc2ccccc2n1Cc1ccc(Cl)cc1", "test": "ligand displacement", "conditions": "10 µM", "quantity": "inhibition", "value": "96.3%"}
{"Compound": "C#CCOCCOCCOc1ccc2c3c1C1CCCC1N3CCNC2 (racemic)", "test": "ligand displacement, radioligand", "conditions": "10 µM", "quantity": "inhibition", "value": "~70%"}
{"Compound": "O=C(c1ccc(Cl)cc1)N(Cc1ccccc1)C1CCCCC1", "test": "ligand displacement, radioligand", "conditions": "10 µM", "quantity": "inhibition", "value": "19.9%"}
{"Compound": "O=C(O)c1cc(-c2ccc(C3CCNCC3)cc2)c2ccc(-c3ccc(C(F)(F)F)cc3)cc2c1", "test": "ligand displacement", "conditions": "10 µM", "quantity": "inhibition", "value": "7.95%"}
{"Compound": "N#Cc1cc(Cn2c(N3CCCC3)nc3ccccc32)ccc1F", "test": "ligand displacement", "conditions": "10 µM", "quantity": "inhibition", "value": "30.4%"}
{"Compound": "O=C(c1ccc(F)cc1)N(Cc1ccccc1)C1CCCCC1", "test": "cell-free assay, radioligand", "conditions": "10 µM", "quantity": "inhibition", "value": "20%"}
